Measurements reported in ChEMBL document CHEMBL1123157, “Thromboxane synthetase inhibitors and antihypertensive agents. 1. N-[(1H-imidazol-1-yl)alkyl]aryl amides and N-[(1H-1,2,4-triazol-1-yl)alkyl]aryl amides” (J Med Chem, 1986).
Calls of active or inactive are those of the source.

How the values were obtained:
Rattus norvegicus [1] = experiment: Antihypertensive activity in spontaneously hypertensive rats at 100 mg/kg po/day for 2 days; format: functional, organism-based; parameters: dose 100 mg/kg
Outline: (§1)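 Male 16-week-old Okamoto SHR (mean arterial pressure about 170 mmHg), 1-3 rats per compound. Given by gavage in 2% preboiled starch (50 mg/mL), 100 mg/kg or less, with 0.9% NaCl load (25 mL/kg). Second dose without saline 24 h later. Mean arterial pressure measured 28 h after first dose. Active if ≤116 mmHg in one rat or mean ≤122 mmHg in two.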

[2] = target: T1, Thromboxane-A synthase (Rattus norvegicus) (UniProt P49430); experiment: Inhibitory activity for thromboxane synthetase determined by TXB2 levels in platelets from spontaneously hypertensive rats.; parameters: concentration or dose not given beside the values; conditions: concentration not given here
T1 sequence (whole entry): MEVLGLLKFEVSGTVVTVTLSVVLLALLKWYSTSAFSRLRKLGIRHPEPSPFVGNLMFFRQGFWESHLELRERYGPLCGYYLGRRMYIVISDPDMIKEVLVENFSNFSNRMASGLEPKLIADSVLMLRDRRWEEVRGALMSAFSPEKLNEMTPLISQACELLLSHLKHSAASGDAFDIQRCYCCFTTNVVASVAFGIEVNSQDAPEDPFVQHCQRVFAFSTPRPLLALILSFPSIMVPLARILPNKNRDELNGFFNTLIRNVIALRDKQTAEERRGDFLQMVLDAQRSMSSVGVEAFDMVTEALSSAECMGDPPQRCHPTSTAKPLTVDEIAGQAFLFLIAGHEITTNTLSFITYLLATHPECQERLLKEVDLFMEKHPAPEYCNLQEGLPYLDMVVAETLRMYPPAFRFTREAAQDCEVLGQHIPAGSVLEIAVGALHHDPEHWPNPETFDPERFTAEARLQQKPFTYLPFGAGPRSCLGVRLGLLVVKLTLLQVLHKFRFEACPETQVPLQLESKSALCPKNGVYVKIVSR
Outline: (§2)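 Washed SHR platelets in oxygenated Krebs phosphate buffer, pH 7.4, 4.5-6.0 × 10^4/μL, incubated with vehicle or drug for 10 min at 37 °C. Stopped with ice and citric acid. Supernatant TXB2 measured by RIA; TXB2 in boiled controls subtracted; % inhibition calculated. IC50 read graphically from % inhibition vs log concentration; single-point screen at 10^-4 M.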

Thromboxane-A synthase [3] = target: T2, Thromboxane-A synthase (Rattus norvegicus, UniProt P49430); experiment: Compound was tested for inhibitory activity against thromboxane synthetase
T2 sequence (P49430 whole entry): T1 sequence (whole entry)
Outline: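 Washed SHR platelets in oxygenated Krebs phosphate buffer, pH 7.4, 4.5-6.0 × 10^4/μL, incubated with vehicle or drug for 10 min at 37 °C. Stopped with ice and citric acid. Supernatant TXB2 measured by RIA; TXB2 in boiled controls subtracted; % inhibition calculated.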

Rattus norvegicus [4] = experiment: Antihypertensive activity in spontaneously hypertensive rats tested at 100 mg/kg po/day for 2 days; format: functional, organism-based; parameters: dose 100 mg/kg; outline: as §1
Thromboxane-A synthase [5] = target: T2, Thromboxane-A synthase; experiment: compound was tested for inhibitory activity against thromboxane synthetase,; outline: as §2

| SMILES | inhibition [2] | IC50 (Thromboxane-A synthase [3]) | IC50 (Thromboxane-A synthase [5]) | Activity (Rattus norvegicus [1]) | Activity (Rattus norvegicus [4]) |
| --- | --- | --- | --- | --- | --- |
| Cc1cn(CCCNC(=O)c2ccc(C(F)(F)F)cc2)cn1 | 92% | – | – | Active | – |
| O=C(NCCCn1cncn1)c1ccccc1 | 77% | – | – | Active | – |
| Cc1nccn1CCCNC(=O)c1ccc(Cl)cc1 | 0% | – | – | Active | – |
| O=C(NCCCCCCCCn1ccnc1)c1ccc(Cl)cc1 | 100% | 100 nM | – | Active | – |
| Cc1nccn1CCCNC(=O)c1ccc(C(F)(F)F)cc1 | 36% | – | – | Active | – |
| O=C(Cc1cccc(Cl)c1)NCCCn1ccnc1 | 75% | – | – | Active | – |
| O=C(NCCCCCn1ccnc1)c1ccc(C(F)(F)F)cc1 | 100% | 700 nM | – | – | inactive |
| O=C(NCCCn1ccnc1)c1cccc(C(F)(F)F)c1 | 100% | 4000 nM | – | Active | – |
| O=C(NCCCn1ccnc1)c1cccc(Br)c1 | 91% | – | – | Active | – |
| Nc1ccccc1C(=O)NCCCn1ccnc1 | 89% | – | – | Active | – |
| Cc1cn(CCCNC(=O)c2ccc(Cl)c(Cl)c2)cn1 | 90% | – | – | Active | – |
| Cc1cn(CCCNC(=O)c2ccc(Br)cc2)cn1 | 80% | – | – | Active | – |
| CN(C)c1ccc(C(=O)NCCCn2cncn2)cc1 | 64% | – | – | Active | – |
| Cc1cn(CCCNC(=O)c2ccc(Cl)cc2)cn1 | 93% | – | – | Active | – |
| O=C(/C=C/c1ccc(Cl)cc1)NCCCn1ccnc1 | 98% | – | – | Active | – |
| C=CCNc1ccc(Cl)cc1C(=O)NCCCn1ccnc1 | 95% | – | – | Active | – |
| Cc1cn(CCCNC(=O)c2cccc(Cl)c2)cn1 | 84% | – | – | Active | – |
| O=C(NCCCn1cnc(-c2ccccc2)c1)c1ccc(Cl)cc1 | 69% | – | – | Active | – |
| Cc1ccc(CC(=O)NCCCn2ccnc2)cc1 | 58% | – | – | Active | – |

More lines, main results first:

| inhibition [2] | IC50 (Thromboxane-A synthase [3]) | IC50 (Thromboxane-A synthase [5]) | SMILES | Activity (Rattus norvegicus [1]) | Activity (Rattus norvegicus [4]) |
| --- | --- | --- | --- | --- | --- |
| 87% | – | – | O=C(NCCCCn1ccnc1)c1ccc(Br)cc1 | Active | – |
| 95% | 5000 nM | – | O=C(NCCCCn1ccnc1)c1ccc(Cl)cc1 | – | inactive |
| 100% | 500 nM | – | CSc1ccc(C(=O)NCCCn2ccnc2)cc1 | – | inactive |
| 93% | – | – | O=C(NCCCn1ccnc1)c1ccc(C(F)(F)F)cc1 | Active | – |
| 95% | – | – | O=C(NCCCn1ccnc1)c1ccc(Cl)cc1 | Active | – |
| 100% | 800 nM | – | O=C(NCCCCCCn1ccnc1)c1ccc(Cl)cc1 | – | inactive |
| 100% | – | 5000 nM | O=C(NCCCCCn1ccnc1)c1ccc(Cl)cc1 | – | inactive |
| 97% | 550 nM | – | O=C(NCCCn1ccnc1)c1ccc(I)cc1 | – | inactive |
| 75% | – | – | O=C(NCCCn1ccnc1)c1cccc(Cl)c1 | Active | – |
| 85% | – | – | O=C(NCCCn1ccnc1)c1ccc(Br)cc1 | Active | – |
